Data as given in ChEMBL document CHEMBL2311519, “Identification and characterization of new DNA G-quadruplex binders selected by a combination of ligand and structure-based virtual screening approaches” (J Med Chem, 2013).
Values belong to the compound of their own block, whether it stands above or below them. Active and inactive are the calls of the source. No cut-off for these calls is given here.

Legend:
Homo sapiens [1] = species: Homo sapiens; test: Binding affinity to 18 bp double-stranded DNA (unknown origin) assessed as DNA stabilization by fluorescence melting assay
How it was run: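 Fluorescence melting in a real-time PCR cycler (excitation 488 nm, emission 520 nm). The HTS target carried 5′-Dabcyl and 3′-fluorescein; the 18 bp duplex was also a target. Mixtures held 0.25 μM DNA plus ligand in 10 mM LiOH, 50 mM KCl, pH 7.4 (H3PO4). Samples were denatured at 95 °C for 5 min, cooled to 30 °C at 0.5 °C/min, then heated to 90 °C and recooled at 0.2 °C/min. Tm came from the first derivative, ≥3 repeats.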

Homo sapiens [2] = species: Homo sapiens; test: Binding affinity to human telomeric sequence 5'-AGGGTTAGGGTTAGGGTTAGGGT-3' assessed as change in melting temperature at 10 uM by fluorescence melting assay
Homo sapiens [3] = species: Homo sapiens; test: Stabilization of single-stranded DNA 5'-GGATGTGAGTGTGAGTGTGAGG-3' (unknown origin) assessed as DNA modifications at 20 to 50 uM measured 20 mins post UV irradiation by PAGE analysis
How it was run: (§1)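 Tel22 or single-stranded 22-mer 5′-32P end-labelled with T4 kinase; 1 μM DNA in 10 mM Tris, 50 mM KCl, pH 7.5 with increasing ligand, irradiated at 308 nm for variable time (or ligand pre-irradiated 30 min, or non-irradiated); products run on 20% polyacrylamide/7 M urea in 1× TBE, quantified by phosphorimaging.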

Homo sapiens [4] = species: Homo sapiens; test: Binding affinity to G-quadruplex folded telomeric sequence Tel22 DNA (unknown origin) assessed as DNA stabilization measured 25 mins post UV irradiation by circular dichroism spectral analysis
Homo sapiens [5] = species: Homo sapiens; test: Stabilization of double-stranded DNA (unknown origin) assessed as DNA modifications at 20 to 50 uM measured 20 mins post UV irradiation by PAGE analysis
[6] = Stability of the compound assessed as retention time after 25 mins of UV irradiation; type: physicochemical
How it was run: (§2)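 30 μM ligand in 10 mM Tris-HCl, 50 mM KCl, pH 7.5 irradiated at 308 nm (0.022 J/min), 25 °C, for increasing times; analysed by LC on C18 (water/acetonitrile 4–80% gradient with 0.1% formic acid over 20 min, 0.02 mL/min) with positive-mode ESI-MS, m/z 100–2500.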

Homo sapiens [7] = species: Homo sapiens; test: Binding affinity to G-quadruplex folded telomeric sequence Tel22 DNA (unknown origin) assessed as DNA stabilization at 8 uM by circular dichroism spectral analysis
[8] = Stability of the compound assessed as retention time; type: physicochemical; how it was run: as §2
[9] = Stability of the compound assessed as retention time after 100 mins of UV irradiation; type: physicochemical
How it was run: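 Ligand (30 μM) in 10 mM Tris-HCl, 50 mM KCl, pH 7.5 was irradiated at 308 nm (0.022 J/min) at 25 °C for increasing times. Samples ran on C18 HPLC at 0.02 mL/min with a water/acetonitrile gradient (0.1% formic acid) of 4–80% over 20 min. Detection was positive-mode ESI-MS (4.5 kV, m/z 100–2500).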

Homo sapiens [10] = species: Homo sapiens; test: Binding affinity to G-quadruplex folded telomeric sequence Tel22 DNA (unknown origin) assessed as DNA stabilization at 8 uM by circular dichroism spectral analysis relative to control
[11] = Stability of the compound assessed as retention time after 3 mins of UV irradiation; type: physicochemical; conditions: 0.05 h; how it was run: as §2
DNA = test: Binding affinity to calf thymus DNA assessed as DNA stabilization at 8 uM by circular dichroism spectral analysis; conditions: Bos taurus
Homo sapiens [12] = species: Homo sapiens; test: Stabilization of G-quadruplex folded telomeric sequence Tel22 DNA (unknown origin) assessed as DNA modifications at 20 to 50 uM measured 20 mins post UV irradiation by PAGE analysis; how it was run: as §1
Homo sapiens [13] = species: Homo sapiens; test: Binding affinity to human telomeric sequence 5'-AGGGTTAGGGTTAGGGTTAGGGT-3' assessed as thermal stability by fluorescence melting assay relative to control
How it was run: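 Fluorescence melting on a LightCycler (ex 488, em 520 nm); 0.25 μM 5′-Dabcyl/3′-fluorescein HTS oligo in 10 mM LiOH, 50 mM KCl, pH 7.4 (H3PO4); ligand 0.5–10 μM; denatured 95 °C 5 min, cooled to 30 °C, melted 0.2 °C/min to 90 °C; Tm from first derivative; ≥3 repeats.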

Activity (Homo sapiens [1]): inactive
SMILES: Cc1c(CCC(=O)NCCCn2ccnc2)c(=O)oc2cc3occ(-c4ccc(F)cc4)c3cc12

Activity (Homo sapiens [3]): Active | Activity (Homo sapiens [4]): inactive | Activity (Homo sapiens [5]): Active | Retention_time [6]: 16.6 min | Activity (Homo sapiens [1]): inactive | Activity (Homo sapiens [7]): inactive | Retention_time [8]: 17 min | Retention_time [9]: 16.6 min | Activity (Homo sapiens [10]): inactive | Retention_time [11]: 16.6 min | Activity (DNA): inactive | Activity (Homo sapiens [12]): Active
SMILES: Cc1c(CC(=O)N(C)C2CCN(C)CC2)c(=O)oc2c(C)c3occ(-c4ccccc4)c3cc12

Activity (Homo sapiens [1]): inactive
SMILES: Cc1c(CCC(=O)N2CCN(C)CC2)c(=O)oc2cc3occ(-c4ccccc4)c3cc12

The remaining lines, values behind:

SMILES: Cc1cc2c3c([n+](C)c4ccc(F)cc4c3c1)-c1cc(F)ccc1N2C
deltaTm (Homo sapiens [2]): 30 °C

SMILES: COc1ccc(-c2coc3cc4oc(=O)c(CC(=O)N5CCN(CCO)CC5)c(C)c4cc23)cc1
Activity (Homo sapiens [1]): inactive

SMILES: CN(C)c1ccc(Nc2c3ccc(NC(=O)CCN4CCCC4)cc3nc3cc(NC(=O)CCN4CCCC4)ccc23)cc1
deltaTm (Homo sapiens [2]): 32 °C

SMILES: Cc1c(CC(=O)N2CCN(C)CC2)c(=O)oc2cc3occ(-c4ccc(Cl)cc4)c3cc12
Activity (Homo sapiens [13]): inactive | Activity (Homo sapiens [3]): Active | Activity (Homo sapiens [4]): inactive | Activity (Homo sapiens [5]): Active | Retention_time [6]: 16.1 min | Activity (Homo sapiens [1]): inactive | Activity (Homo sapiens [7]): inactive | Retention_time [8]: 17.2 min | Activity (Homo sapiens [10]): inactive | Retention_time [11]: 16.1 min | Activity (DNA): inactive | Activity (Homo sapiens [12]): Active
